Reference: the M2OR odorant receptor database
Substitutions are numbered along the chain they refer to.

Tests used:
Details in all cases: stereoisomer not certain
O10H2 = system: T1, O10H2
T1 sequence (whole entry): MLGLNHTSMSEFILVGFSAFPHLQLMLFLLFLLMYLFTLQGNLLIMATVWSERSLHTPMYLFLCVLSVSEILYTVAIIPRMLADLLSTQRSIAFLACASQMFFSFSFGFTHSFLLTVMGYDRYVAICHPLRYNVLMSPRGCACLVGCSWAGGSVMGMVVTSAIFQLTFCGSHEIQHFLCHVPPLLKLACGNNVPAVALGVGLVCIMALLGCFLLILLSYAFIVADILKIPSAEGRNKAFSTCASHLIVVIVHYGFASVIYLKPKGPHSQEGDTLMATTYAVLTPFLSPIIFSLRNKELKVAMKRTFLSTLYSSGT
Outline: (§1)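 Assay methods differ from source to source, frequently being transient luciferase assays in mammalian cell lines. For each receptor–molecule pair, the label responsive (active) applies when the original authors judged the measured signal statistically different from baseline, and non-responsive (inactive) applies otherwise.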

O10H3 R54H = system: T2, O10H3 R54H
T2 sequence (whole entry): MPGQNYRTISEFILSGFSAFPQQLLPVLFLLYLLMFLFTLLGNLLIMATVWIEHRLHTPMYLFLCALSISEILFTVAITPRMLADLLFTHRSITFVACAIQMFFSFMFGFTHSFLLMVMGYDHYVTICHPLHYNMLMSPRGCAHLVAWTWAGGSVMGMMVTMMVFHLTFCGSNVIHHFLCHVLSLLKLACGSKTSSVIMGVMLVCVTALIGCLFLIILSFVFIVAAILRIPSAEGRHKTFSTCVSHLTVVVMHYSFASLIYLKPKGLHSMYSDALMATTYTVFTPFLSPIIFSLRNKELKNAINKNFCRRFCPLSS
Outline: as §1

O10H4 I50V = system: T3, O10H4 I50V
T3 sequence (whole entry): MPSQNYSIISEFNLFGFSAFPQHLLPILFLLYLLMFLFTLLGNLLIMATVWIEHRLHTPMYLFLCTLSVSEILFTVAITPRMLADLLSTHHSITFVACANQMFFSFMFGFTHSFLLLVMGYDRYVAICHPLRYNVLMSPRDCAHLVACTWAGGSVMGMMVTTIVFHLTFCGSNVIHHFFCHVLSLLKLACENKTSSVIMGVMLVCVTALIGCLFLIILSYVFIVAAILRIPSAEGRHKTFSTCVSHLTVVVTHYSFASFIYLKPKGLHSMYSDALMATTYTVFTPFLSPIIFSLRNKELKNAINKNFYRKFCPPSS
Outline: as §1

O10H5 S268Y = system: T4, O10H5 S268Y
T4 sequence (whole entry): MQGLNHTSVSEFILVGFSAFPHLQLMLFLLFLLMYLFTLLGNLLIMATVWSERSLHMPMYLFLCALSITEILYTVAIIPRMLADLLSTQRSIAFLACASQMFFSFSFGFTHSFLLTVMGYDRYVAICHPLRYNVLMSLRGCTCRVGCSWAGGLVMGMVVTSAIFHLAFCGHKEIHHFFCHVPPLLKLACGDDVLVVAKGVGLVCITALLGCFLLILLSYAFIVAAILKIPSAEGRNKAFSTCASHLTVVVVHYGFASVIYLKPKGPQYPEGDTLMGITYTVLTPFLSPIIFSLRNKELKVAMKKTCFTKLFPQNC
Outline: as §1

O10J1 M62I I103M = system: T5, O10J1 M62I I103M
T5 sequence (whole entry): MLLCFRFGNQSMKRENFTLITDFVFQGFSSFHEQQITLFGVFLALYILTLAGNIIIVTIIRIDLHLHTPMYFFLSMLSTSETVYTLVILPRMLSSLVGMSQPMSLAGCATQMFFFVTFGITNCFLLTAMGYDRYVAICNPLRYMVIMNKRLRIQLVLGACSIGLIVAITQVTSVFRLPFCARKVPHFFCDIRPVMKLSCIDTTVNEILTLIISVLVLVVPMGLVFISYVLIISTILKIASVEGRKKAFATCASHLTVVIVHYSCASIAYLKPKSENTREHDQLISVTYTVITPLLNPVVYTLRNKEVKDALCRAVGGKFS
Outline: as §1

O10J1 M62I = system: T6, O10J1 M62I
T6 sequence (whole entry): T5 sequence (whole entry) with M103I
Outline: as §1

O10J3 Q235R E319G = system: T7, O10J3 Q235R E319G
T7 sequence (whole entry): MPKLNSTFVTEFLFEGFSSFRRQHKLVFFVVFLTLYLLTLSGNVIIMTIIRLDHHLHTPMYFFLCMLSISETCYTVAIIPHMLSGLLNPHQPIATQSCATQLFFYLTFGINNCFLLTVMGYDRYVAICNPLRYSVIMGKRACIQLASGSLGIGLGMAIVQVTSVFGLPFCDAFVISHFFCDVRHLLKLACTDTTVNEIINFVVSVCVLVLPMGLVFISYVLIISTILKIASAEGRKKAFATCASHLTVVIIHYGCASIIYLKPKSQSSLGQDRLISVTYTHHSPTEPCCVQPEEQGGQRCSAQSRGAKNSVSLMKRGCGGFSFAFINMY
Outline: as §1

O10P1 R195K = system: T8, O10P1 R195K
T8 sequence (whole entry): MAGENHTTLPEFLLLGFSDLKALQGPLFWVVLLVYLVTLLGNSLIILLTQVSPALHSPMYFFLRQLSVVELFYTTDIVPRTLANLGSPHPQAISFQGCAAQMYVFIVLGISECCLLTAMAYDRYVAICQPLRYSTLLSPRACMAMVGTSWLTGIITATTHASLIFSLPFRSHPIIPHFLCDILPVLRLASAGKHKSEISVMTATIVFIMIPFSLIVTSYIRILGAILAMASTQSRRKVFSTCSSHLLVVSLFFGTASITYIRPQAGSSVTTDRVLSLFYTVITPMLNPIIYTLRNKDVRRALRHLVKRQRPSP
Outline: as §1

O10Q1 E12D = system: T9, O10Q1 E12D
T9 sequence (whole entry): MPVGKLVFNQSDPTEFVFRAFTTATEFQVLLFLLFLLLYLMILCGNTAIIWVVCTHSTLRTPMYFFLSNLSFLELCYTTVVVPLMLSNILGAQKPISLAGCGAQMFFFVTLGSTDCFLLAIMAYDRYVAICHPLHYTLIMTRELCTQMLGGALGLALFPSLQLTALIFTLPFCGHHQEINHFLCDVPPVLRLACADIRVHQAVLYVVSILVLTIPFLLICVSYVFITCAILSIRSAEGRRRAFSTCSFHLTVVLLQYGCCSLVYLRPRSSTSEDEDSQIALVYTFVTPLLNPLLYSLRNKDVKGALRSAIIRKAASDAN
Outline: as §1

O10Q1 Q10R E12D = system: T10, O10Q1 Q10R E12D
T10 sequence (whole entry): T9 sequence (whole entry) with Q10R
Outline: as §1

O10R2 I170L = system: T11, O10R2 I170L
T11 sequence (whole entry): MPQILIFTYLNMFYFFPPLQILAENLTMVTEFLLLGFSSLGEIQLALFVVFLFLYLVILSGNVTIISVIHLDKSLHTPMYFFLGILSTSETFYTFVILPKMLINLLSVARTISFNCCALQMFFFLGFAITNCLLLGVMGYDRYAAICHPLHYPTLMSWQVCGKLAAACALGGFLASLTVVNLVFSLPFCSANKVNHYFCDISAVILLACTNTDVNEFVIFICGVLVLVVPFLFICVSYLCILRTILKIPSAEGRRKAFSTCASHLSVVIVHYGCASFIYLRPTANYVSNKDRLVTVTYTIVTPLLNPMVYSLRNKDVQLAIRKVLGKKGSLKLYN
Outline: as §1

O10T2 I137M = system: T12, O10T2 I137M
T12 sequence (whole entry): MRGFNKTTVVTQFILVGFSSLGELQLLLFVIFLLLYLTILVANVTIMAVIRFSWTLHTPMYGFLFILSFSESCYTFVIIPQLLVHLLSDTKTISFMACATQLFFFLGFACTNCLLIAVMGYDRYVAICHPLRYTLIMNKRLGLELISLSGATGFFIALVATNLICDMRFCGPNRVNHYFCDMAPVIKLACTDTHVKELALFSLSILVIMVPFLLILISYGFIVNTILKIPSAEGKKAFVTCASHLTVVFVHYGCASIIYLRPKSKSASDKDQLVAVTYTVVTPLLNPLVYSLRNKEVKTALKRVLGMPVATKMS
Outline: as §1

O10V1 Q123R = system: T13, O10V1 Q123R
T13 sequence (whole entry): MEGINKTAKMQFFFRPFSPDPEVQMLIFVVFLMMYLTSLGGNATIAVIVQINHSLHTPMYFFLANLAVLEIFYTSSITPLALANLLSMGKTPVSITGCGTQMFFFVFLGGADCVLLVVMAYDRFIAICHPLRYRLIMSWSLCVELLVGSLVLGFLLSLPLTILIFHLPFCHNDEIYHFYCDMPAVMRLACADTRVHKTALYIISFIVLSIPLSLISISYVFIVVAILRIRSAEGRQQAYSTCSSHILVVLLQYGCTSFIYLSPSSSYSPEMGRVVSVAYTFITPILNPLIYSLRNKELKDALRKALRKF
Outline: as §1

O10X1 N4T R181S = system: T14, O10X1 N4T R181S
T14 sequence (whole entry): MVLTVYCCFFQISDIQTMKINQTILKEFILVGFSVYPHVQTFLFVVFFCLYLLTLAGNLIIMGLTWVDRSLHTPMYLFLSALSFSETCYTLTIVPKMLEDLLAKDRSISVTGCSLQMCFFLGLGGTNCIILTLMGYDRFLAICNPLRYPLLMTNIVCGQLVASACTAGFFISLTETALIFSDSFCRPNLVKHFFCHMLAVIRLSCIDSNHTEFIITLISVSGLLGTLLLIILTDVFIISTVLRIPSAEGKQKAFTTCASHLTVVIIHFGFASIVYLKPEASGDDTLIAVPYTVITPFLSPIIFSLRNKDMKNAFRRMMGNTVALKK
Outline: as §1

O11G2 F3I I99N V116I = system: T15, O11G2 F3I I99N V116I
T15 sequence (whole entry): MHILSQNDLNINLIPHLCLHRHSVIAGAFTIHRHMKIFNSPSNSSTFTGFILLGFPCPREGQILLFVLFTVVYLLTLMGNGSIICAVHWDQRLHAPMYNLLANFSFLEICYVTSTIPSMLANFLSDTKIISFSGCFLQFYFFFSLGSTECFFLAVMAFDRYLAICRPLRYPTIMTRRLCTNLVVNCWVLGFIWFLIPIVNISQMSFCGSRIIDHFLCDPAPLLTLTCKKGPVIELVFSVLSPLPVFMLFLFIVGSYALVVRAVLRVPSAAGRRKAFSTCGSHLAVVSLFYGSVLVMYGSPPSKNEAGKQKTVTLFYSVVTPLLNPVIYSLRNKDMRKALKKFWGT
Outline: as §1

O11H1 M240V = system: T16, O11H1 M240V
T16 sequence (whole entry): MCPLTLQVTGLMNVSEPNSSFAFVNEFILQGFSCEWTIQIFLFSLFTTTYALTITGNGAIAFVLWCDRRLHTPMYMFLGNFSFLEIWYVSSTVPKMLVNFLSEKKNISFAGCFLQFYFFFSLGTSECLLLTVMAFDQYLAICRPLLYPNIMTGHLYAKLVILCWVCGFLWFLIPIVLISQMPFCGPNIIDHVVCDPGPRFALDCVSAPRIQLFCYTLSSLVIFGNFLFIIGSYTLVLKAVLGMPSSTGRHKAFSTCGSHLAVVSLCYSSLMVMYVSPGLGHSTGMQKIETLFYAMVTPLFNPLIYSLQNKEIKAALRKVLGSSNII
Outline: as §1

O11H6 I107T = system: T17, O11H6 I107T
T17 sequence (whole entry): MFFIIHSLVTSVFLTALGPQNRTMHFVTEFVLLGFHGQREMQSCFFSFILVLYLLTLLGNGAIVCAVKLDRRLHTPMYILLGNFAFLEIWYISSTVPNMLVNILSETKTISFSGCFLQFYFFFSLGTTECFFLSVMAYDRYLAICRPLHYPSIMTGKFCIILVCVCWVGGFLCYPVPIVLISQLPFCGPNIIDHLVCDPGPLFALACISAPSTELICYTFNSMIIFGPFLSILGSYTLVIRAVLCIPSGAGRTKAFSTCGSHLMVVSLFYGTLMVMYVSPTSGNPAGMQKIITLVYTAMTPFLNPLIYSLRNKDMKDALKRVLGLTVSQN
Outline: as §1

O11HC C156Y V240M = system: T18, O11HC C156Y V240M
T18 sequence (whole entry): T16 sequence (whole entry) with S33T, R68W, V240M
Outline: as §1

O12D2 S104F = system: T19, O12D2 S104F
T19 sequence (whole entry): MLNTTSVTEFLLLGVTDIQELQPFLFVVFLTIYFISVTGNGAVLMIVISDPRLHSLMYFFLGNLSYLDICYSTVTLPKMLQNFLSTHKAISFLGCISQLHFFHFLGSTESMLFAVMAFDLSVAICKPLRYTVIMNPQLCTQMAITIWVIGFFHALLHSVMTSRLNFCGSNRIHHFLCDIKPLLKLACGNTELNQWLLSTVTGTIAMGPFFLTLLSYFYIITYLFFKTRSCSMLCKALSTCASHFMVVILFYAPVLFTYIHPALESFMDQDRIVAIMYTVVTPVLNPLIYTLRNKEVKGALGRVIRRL
Outline: as §1

O13C2 H6Q = system: T20, O13C2 H6Q
T20 sequence (whole entry): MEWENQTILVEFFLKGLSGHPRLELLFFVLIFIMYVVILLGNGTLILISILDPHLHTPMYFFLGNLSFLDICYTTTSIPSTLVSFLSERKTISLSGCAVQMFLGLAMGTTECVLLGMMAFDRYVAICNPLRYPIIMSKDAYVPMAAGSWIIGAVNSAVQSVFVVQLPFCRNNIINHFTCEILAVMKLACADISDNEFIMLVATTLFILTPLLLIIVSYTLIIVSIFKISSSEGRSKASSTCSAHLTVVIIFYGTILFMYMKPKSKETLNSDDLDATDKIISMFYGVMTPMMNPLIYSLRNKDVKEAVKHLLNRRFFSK
Outline: as §1

Measured: odorant receptor agonist call

CC1=C(O)C(=O)C(C)O1 (stereo not given)
inactive: all assays above

CC1=C(O)C(=O)OC1C (stereo not given)
inactive: all assays above

CCCC(S)CCOC(C)=O (stereo not given)
inactive: all assays above

CCC1OC(=O)C(O)=C1C (stereo not given)
inactive: all assays above
